According to ChEMBL document CHEMBL1157466, “Antifouling activity of meroditerpenoids from the marine brown alga Halidrys siliquosa” (J Nat Prod, 2008):
Values after ≈ are worked out from the molar mass of the structure shown.

Key:
[1] = tested on: Cobetia marina; experiment: Antibacterial activity against Cobetia marina ATCC 25374 after 24 hrs by microtiter broth dilution method; format: functional
In short: (§1)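 Marine bacteria at 2×10^8 cells/mL incubated with compound (0.5, 1, 2.5, 5, 10, 25, 50, 100 µg/mL) in Mueller Hinton broth supplemented with NaCl (15 g/L), 25 °C, 24 h, 96-well format. Six replicates per treatment alongside a seawater control. MIC read against the seawater control by microtiter broth dilution.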

[2] = tested on: Marinobacterium stanieri; experiment: Antibacterial activity against Marinobacterium stanieri ATCC 27130 after 24 hrs by microtiter broth dilution method; format: functional; in short: as §1
[3] = tested on: Aliivibrio fischeri; experiment: Antibacterial activity against Vibrio fischeri ATCC 7744 after 24 hrs by microtiter broth dilution method; format: functional; in short: as §1
[4] = tested on: Pseudoalteromonas haloplanktis; experiment: Antibacterial activity against Pseudoalteromonas haloplanktis after 24 hrs by microtiter broth dilution method; format: functional; in short: as §1
[5] = Toxicity against Balanus amphitrite stage 2 nauplii after 24 hrs; format: organism-based; conditions: amphibalanus amphitrite, in vivo
In short: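 Ten to fifteen stage-II barnacle nauplii per well in 2 mL solution; compounds at 0.5, 1, 2.5, 5, 10, 25, 50 and 100 µg/mL; six replicates per treatment and control. Swimming and dead nauplii counted after 24 h exposure; LC50 is the concentration giving 50% mortality relative to control, derived from the dose-response data.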

[6] = tested on: Amphibalanus amphitrite; experiment: Antifouling activity in Balanus amphitrite assessed as inhibition of cyprid larvae settlement after 24 hrs; format: functional, organism-based
In short: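 Cyprids obtained by filtration 4 days after larval release from field-collected adults. 10–15 cyprids per well in 2 mL seawater containing compound at 0.5–100 µg/mL (0.5, 1, 2.5, 5, 10, 25, 50, 100). Kept in darkness at 28 °C for 24 h, six replicates. Larvae scored as dead, settled or swimming under a dissecting microscope. EC50 calculated as 50% settlement inhibition relative to the seawater control.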

[7] = Cobetia marina, ATCC 25374, 24 h, read-out: MIC
[8] = Marinobacterium stanieri, ATCC 27130, 24 h, read-out: MIC
[9] = Aliivibrio fischeri, ATCC 7744, 24 h, read-out: MIC
[10] = Pseudoalteromonas haloplanktis, 24 h, read-out: MIC
[11] = Amphibalanus amphitrite, 24 h, read-out: EC50

Structure (SMILES): COc1cc(C)c(O)c(C/C=C(\C)CC(=O)/C=C(\C)CCCC(C)C(=O)C(O)C=C(C)C)c1 (stereo in doubt; 3)
- MIC [1]: 5 µg/mL (≈ 10.9 µM)
- MIC [2]: 5 µg/mL (≈ 10.9 µM)
- MIC [3]: 5 µg/mL (≈ 10.9 µM)
- MIC [4]: 10 µg/mL (≈ 21.9 µM)
- LC50 at 24 h [5]: > 100 µg/mL

Structure (SMILES): COc1cc(C)c(O)c(C/C=C(\C)CC(=O)/C=C(/C)CCCC(C)C(O)C(=O)C=C(C)C)c1 (stereo not given)
- MIC [1, 7]: > 100 µg/mL
- MIC [2, 8]: > 100 µg/mL
- MIC [3, 9]: > 100 µg/mL
- MIC [4, 10]: > 100 µg/mL
- EC50 [6, 11]: > 100 µg/mL
- LC50 at 24 h [5]: > 100 µg/mL

Structure (SMILES): COc1cc(C)c(O)c(C/C=C(\C)CC(=O)/C=C(\C)CCCC(C)C(O)C(=O)C=C(C)C)c1 (stereo in doubt; 8)
- MIC [1]: 10 µg/mL (≈ 21.9 µM)
- MIC [2]: 10 µg/mL (≈ 21.9 µM)
- MIC [3]: 25 µg/mL (≈ 54.7 µM)
- MIC [4]: 10 µg/mL (≈ 21.9 µM)
- EC50 [6]: > 100 µg/mL
- LC50 at 24 h [5]: > 100 µg/mL

Structure (SMILES): COc1cc(C)c(O)c(C/C=C(\C)CC(O)/C=C(\C)CCCC(C)C(=O)C(O)C=C(C)C)c1 (stereo not given)
- MIC [1, 7]: 1 µg/mL (≈ 2.18 µM)
- MIC [2, 8]: 1 µg/mL (≈ 2.18 µM)
- MIC [3, 9]: 0.5 µg/mL (≈ 1.09 µM)
- MIC [4, 10]: 1 µg/mL (≈ 2.18 µM)
- EC50 [6, 11]: 5 µg/mL (≈ 10.9 µM)
- LC50 at 24 h [5]: 10 µg/mL (≈ 21.8 µM)

Structure (SMILES): COc1cc(C)c(O)c(C/C=C(\C)CC(=O)/C=C(/C)CCCC(C)C(=O)C(O)C=C(C)C)c1 (stereo not given)
- MIC [1, 7]: 0.5 µg/mL (≈ 1.09 µM)
- MIC [2, 8]: 1 µg/mL (≈ 2.19 µM)
- MIC [3, 9]: 0.5 µg/mL (≈ 1.09 µM)
- MIC [4, 10]: 1 µg/mL (≈ 2.19 µM)
- EC50 [6, 11]: 1 µg/mL (≈ 2.19 µM)
- LC50 at 24 h [5]: 5 µg/mL (≈ 10.9 µM)

Structure (SMILES): COc1cc(C)c2c(c1)C=CC(C)(CC(=O)/C=C(\C)CCCC(C)[C@@H](O)C(=O)C=C(C)C)O2 (stereo not given in full)
- MIC [1, 7]: > 100 µg/mL
- MIC [2, 8]: > 100 µg/mL
- MIC [3, 9]: > 100 µg/mL
- MIC [4, 10]: > 100 µg/mL
- EC50 [6, 11]: > 100 µg/mL
- LC50 at 24 h [5]: > 100 µg/mL

Structure (SMILES): COc1cc(C)c(O)c(C/C=C(\C)CC(=O)/C=C(\C)CCCC(C)C(O)C(=O)C=C(C)C)c1 (stereo in doubt; 9)
- MIC [1]: 2.5 µg/mL (≈ 5.47 µM)
- MIC [2]: 1 µg/mL (≈ 2.19 µM)
- MIC [3]: 2.5 µg/mL (≈ 5.47 µM)
- MIC [4]: 1 µg/mL (≈ 2.19 µM)
- EC50 [6]: 4 µg/mL (≈ 8.76 µM)

Structure (SMILES): COc1cc(C)c(O)c(C/C=C(\C)CC(=O)/C=C(\C)CCCC(C)C(=O)C(O)C=C(C)C)c1 (stereo in doubt; 4)
- MIC [1]: >100 µg/mL
- MIC [2]: >100 µg/mL
- MIC [3]: >100 µg/mL
- MIC [4]: >100 µg/mL
- EC50 [6, 11]: > 100 µg/mL
